Measurements pooled from the literature.
Each line is one published result; the experiments were not run side by side.
Sample: plasma

species	route	dose	notes	measurement	result	SMILES
Sprague-Dawley rat	oral	10 mg/kg	–	AUC	11.1 µM·h	Cc1noc(-c2cc3cc(-c4nc(C(=O)NCc5ccncc5)[nH]c4C)ccc3[nH]2)n1
male Sprague-Dawley rat	oral	100 mg/kg	single dose	AUC(0-t)	37200 ng·h/mL	CCc1cc(C(=O)NC)c2nccc(N3CCc4c(cc(Cn5ccnc5)cc4-c4cn(C)nc4C(F)(F)F)C3=O)c2c1
male Sprague-Dawley rat	oral	1 mg/kg	–	AUC(0-inf)	38.2 ng·h/mL	CCOC(=O)[C@@]12C[C@@H]1[C@@H](n1ccc3c(NC)nc(C#Cc4ccc(Cl)s4)nc31)[C@H](O)[C@@H]2O
Sprague-Dawley rat	oral	10 mg/kg	–	AUC	10.3 µM·h	CCNC(=O)c1nc(-c2ccc3[nH]c(-c4nc(C)no4)cc3c2)c(C)[nH]1
male Sprague-Dawley rat	oral	10 mg/kg	–	AUC	18300 ng·h/mL	N#Cc1[nH]nnc1-c1csc(-c2ccc(Cl)cc2)n1
female Fischer 344 rat	intravenous	12 mg/m²	single dose	AUC(0-inf)	403 ng·h/mL	COc1cc2c3c(n(CCCN4CCOCC4)c(=O)c2cc1OC)-c1cc2c(cc1C3=O)OCO2
rat	oral	5 mg/kg	–	AUC	1.5 µM·h	Cl.Clc1ccc2c(c1)nc(N1CCNCC1)n2Cc1ccccc1
Sprague-Dawley rat	oral	20 mg/kg	–	AUC(0-inf)	4500 ng·h/mL	Oc1c(Br)cc(Cl)c2cccnc12
Sprague-Dawley rat	intravenous	1 mg/kg	–	AUC	308 ng·h/mL	N#Cc1ccc(Nc2nc(N)cc(Oc3c(F)cc(-c4ccc(C#N)cc4)cc3F)n2)cc1
male Sprague-Dawley rat	oral	10 mg/kg	–	AUC	46400 ng·h/mL	N#Cc1[nH]nnc1-c1cccc(OCc2cc(C(F)(F)F)ccc2C(F)(F)F)c1
male Wistar rat	oral	300 mg/kg	–	AUC(0-t)	80700 ng·h/mL	C=CC(=O)N1CC2CC(n3nc(-c4ccc(C(=O)Nc5ccccn5)cc4)c4c(N)ncnc43)CC2C1 (centres unmarked)
